As a reminder, the ED50 is the dose at which the effect has come halfway, by size or by number of responders. High values mean weaker potency, low ones greater potency.

Assay [1] is filed under the species Cavia porcellus. Description: In vitro concentration required to give a 50% increase in basal contractile force in an isolated paced guinea pig papillary muscle preparation. The assay is classed as functional, Muscle tissue. In short, it runs like this:
(§1)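 Isolated guinea pig papillary muscle, loaded at 500 mg, in Krebs-Henseleit with 2.5 mM Ca2+, gassed 95% O2-5% CO2, 34 °C. Paced with 1-ms rectangular pulses at 1.5 Hz, 20% above threshold voltage. Isometric tension recorded. Preparations not contracting uniformly after 60 min were rejected. pA50 is the -log concentration giving a 50% rise in basal force. Top concentrations tested were 0.2, 1 or 5 mM.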

The subject of assay [2] is Canis familiaris. Kind of assay: Maximum percentage change in dP/dt, diastolic blood pressure and heart rate produced by the compound at a dose 0.3 mg/kg. The assay is classed as functional, Canis lupus familiaris, Artery. The procedure, abridged: (§2)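 Beagle dogs of either sex, 8.5-13 kg, anesthetized and open-chest. Induction with thiopentone sodium 30 mg/kg iv, then maintenance with α-chloralose 15 mg/kg plus pentobarbitone 6 mg/kg via a femoral vein cannula. Single iv bolus at 0.1 mL/kg, with vehicle bolus in every animal. Body temperature held at 37-38 °C. Maximal % change recorded for dP/dt, diastolic blood pressure and heart rate.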

Assay [3] has as its system Canis familiaris. Description: Maximum percentage decrease in diastolic blood pressure produced by the compound at a dose 1 mg/kg. It counts as functional, Canis lupus familiaris, Artery. The procedure, abridged:
as §2

For assay [4], the species on record is Canis familiaris. Description: The effective dose to produce a maximum increase in dP/dt diastolic blood pressure and heart rate. It counts as functional, Canis lupus familiaris, Artery. In short, it runs like this: (§3)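 Anesthetized open-chest beagle dogs, 8.5-13 kg, thiopentone induction, α-chloralose/pentobarbitone maintenance, single iv bolus at 0.1 mL/kg. Heart rate taken by tachograph. Doses (mg/kg iv) giving a 50% rise in dP/dt, a 30% fall in diastolic pressure and a 10% rise in heart rate were calculated from mean dose-response data.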

Assay [5] deals with Canis familiaris. Description: Maximum percentage increase in heart rate produced by the compound at a dose 0.3 mg/kg. The assay is classed as functional, Canis lupus familiaris. The procedure, abridged: as §2
For assay [6], the species on record is Canis familiaris. Description: The effective dose was measured to produce the 10%increase in heart rate. The assay is classed as functional, Canis lupus familiaris. The procedure, abridged: as §3
The species named for assay [7] is Canis familiaris. Kind of assay: The effective dose to produce the 30%decrease in diastolic blood pressure. The assay is classed as functional, Canis lupus familiaris, Artery. The procedure, abridged:
as §3

Assay [8] is filed under the species Cavia porcellus. Kind of assay: In vitro concentration required to give a 50% increase in basal contractile force in an isolated paced guinea pig papillary muscle preparation at 5mM; i = 'inactive'. The assay is classed as functional. The note with it: Muscle tissue. The procedure, abridged: as §1
In assay [9] the test system is Canis familiaris. Description: Maximum percentage increase in heart rate produced by the compound at a dose of 3 mg/kg. It counts as functional, Canis lupus familiaris. The procedure, abridged: as §2
Assay [10] has as its system Canis familiaris. Kind of assay: Maximum percentage decrease in diastolic blood pressure produced by the compound at a dose of 3.0 mg/kg. The assay is classed as functional, Canis lupus familiaris, Artery. The procedure, abridged: as §2
Assay [11] relates to Canis familiaris. Description: Maximum percentage change in dP/dt, diastolic blood pressure and heart rate produced by the compound at a dose of 3.0 mg/kg. It counts as functional, Canis lupus familiaris, Artery. In short, it runs like this: as §2
The species entered for assay [12] is Cavia porcellus. Kind of assay: In vitro concentration required to give a 50% increase in basal contractile force in an isolated paced guinea pig papillary muscle preparation at 1mM; i = 'inactive'. It counts as functional. The note with it: Muscle tissue. In short, it runs like this:
as §1

For assay [13], the system named is Canis familiaris. Description: Maximum percentage change in dP/dt, diastolic blood pressure and heart rate produced by the compound at a dose of a mg/kg. The assay is classed as functional, Canis lupus familiaris, Artery. In short, it runs like this: as §2
Assay [14] deals with Canis familiaris. Description: Maximum percentage decrease in diastolic blood pressure produced by the compound at a dose 3 mg/kg. The assay is classed as functional, Canis lupus familiaris, Artery. The procedure, abridged:
as §2

The species entered for assay [15] is Canis familiaris. Description: The effective dose to produce the 30%decrease in diastolic blood pressure. It counts as functional, Canis lupus familiaris, Artery. The procedure, abridged:
as §3

The species named for assay [16] is Canis familiaris. Kind of assay: The effective dose was measured to produce the 10%increase in heart rate. The assay is classed as functional, Canis lupus familiaris. The procedure, abridged: as §3
Assay [17] has as its system Canis familiaris. Description: Maximum percentage change in dP/dt, diastolic blood pressure and heart rate produced by the compound at a dose 3.0 mg/kg. The assay is classed as functional, Canis lupus familiaris, Artery. In short, it runs like this: as §2
For assay [18], the species on record is Cavia porcellus. Description: In vitro concentration required to give a 50% increase in basal contractile force in an isolated paced guinea pig papillary muscle preparation at 0.2mM; i = 'inactive'. It counts as functional. The note with it: Muscle tissue. In short, it runs like this: as §1

In the case of `COc1cc([S+](C)[O-])ccc1-c1nc2cnccc2[nH]1` (stereo not given) [ISOMAZOLE], the pA50 in [1] is reported as 4.64. In addition, the Max increase in assay [2] was determined as 88%; in [5], 15%. The Max decrease in assay [3] is listed as 43%. Besides, the 50% effect level in assay [4] (ED50) was put at a dose of 0.05 mg/kg. The ED10 HR in assay [6] is 0.056 mg/kg. The same compound registered an ED30 DBP in [7] of 0.16 mg/kg.

With `COc1ccc(-c2nc3c(N)cncc3[nH]2)c(OC)c1`, in assay [8], the pA50 entry is “Weak inotropic effects”.

Regarding `COc1cc([S+](C)[O-])ccc1-c1nc2cc(N)c[nH]c-2n1` (stereo not given), the pA50 in [1] was 4.01. For the same compound, the Max increase in [9] is reported as 15%; in assay [11] it was 87%. The Max decrease in [10] amounted to 25%. It took a dose of 0.5 mg/kg to reach the 50% effect level in assay [4] (ED50). In [6], the ED10 HR came to 1.41 mg/kg. The compound further displayed an ED30 DBP in assay [7] greater than 3 mg/kg.

In the case of `COc1c[nH]c2nc(-c3ccc([S+](C)[O-])cc3OC)nc-2c1` (stereo not given), in [1], the pA50 is on record as 3.63.

`COc1ccc(-c2nc3cc(N)c[nH]c-3n2)c(OC)c1` registered a pA50 in [1] of 4.8.

`CNc1[nH]ccc2nc(-c3ccc(OC)cc3OC)nc1-2`: in assay [12], the pA50 entry was “Weak inotropic effects”.

Take `COc1cc([S+](C)[O-])ccc1-c1nc2c(OC)cncc2[nH]1` (stereo not given): the pA50 in assay [1] is 3.

Turning to `COc1cc([S+](C)[O-])ccc1-c1nc2cc(O)c[nH]c-2n1` (stereo not given), the pA50 in [1] is reported as 3.75.

On to `COc1cc([S+](C)[O-])ccc1-c1nc2[nH]ccc(OC)c-2n1` (stereo not given), for which the pA50 in [1] is 4.1.

Consider `COc1cc(SC)ccc1-c1nc2c(N)cncc2[nH]1`, for which the pA50 result in [12] is “Weak inotropic effects”.

Consider `COc1cc([S+](C)[O-])ccc1-c1nc2c(OC)nccc2[nH]1` (stereo not given), for which the pA50 in assay [1] is 3.91. The results for the Max increase in assay [13] and in [5] were 125% and 10%, respectively. This compound also gave an ED50 in [4] of 0.13 mg/kg. This compound also yielded an ED10 HR in assay [6] of 0.28 mg/kg. The Max decrease in assay [14] is given as 70%. In assay [7], this compound yielded an ED30 DBP of 0.2 mg/kg.

For `COc1cc([S+](C)[O-])ccc1-c1nc2c(N)cncc2[nH]1` (stereo not given), the pA50 in assay [1] worked out at 3.72.

On to `COc1cc([S+](C)[O-])ccc1-c1nc2cc(Cl)c[nH]c-2n1` (stereo not given), for which the pA50 in assay [1] amounted to 3.61.

Regarding `COc1cc2[nH]c(-c3ccc([S+](C)[O-])cc3OC)nc2cn1` (stereo not given), the pA50 in assay [1] amounted to 3.76.

Consider `COc1ccc(-c2nc3cc(C(C)=O)c[nH]c-3n2)c(OC)c1`, for which the pA50 result in assay [12] is “Weak inotropic effects”.

On to `COc1ccc(-c2nc3ccc[nH]c-3n2)c(OC)c1`, for which the pA50 in assay [1] is listed as 5.08.

Turning to `COc1ccc(-c2nc3cc[nH]cc-3n2)c(OC)c1`, in assay [1], the pA50 was found to be 4.01.

The compound `COc1cc([S+](C)[O-])ccc1-c1nc2cccnc2[nH]1` (stereo not given) [SULMAZOLE] showed a pA50 in assay [1] of 4.7. In assay [15], this compound showed an ED30 DBP of 1 mg/kg. The compound also showed an ED10 HR in assay [16] of 0.5 mg/kg. Further, the Max increase in assay [9] stood at 20%; in [17], 73%. Further, in [10], the Max decrease worked out at 36%. This compound gave an ED50 in assay [4] of 0.8 mg/kg.

With `COc1ccc2[nH]c(-c3ccc([S+](C)[O-])cc3OC)nc2n1` (stereo not given), the pA50 in [1] was determined as 3.

In the case of `COc1ccc(-c2nc3c(C)nccc3[nH]2)c(OC)c1`, in assay [18], the pA50 entry was “Weak inotropic effects”.

Take `COc1cc([S+](C)[O-])ccc1-c1nc2cc(C)c[nH]c-2n1` (stereo not given): the pA50 in [1] is recorded as 3.73.

For the origin of these results see ChEMBL document CHEMBL1124879, “Inotropic "A" ring substituted sulmazole and isomazole analogues” (1990).
